This excerpt belongs to a sample that is enriched for hits.
T cruzi intra: inhibitors of intracellular Trypanosoma cruzi; activity score (inhibition), % at 5.01 µM; 4.9% of 22,000 active; intracellular Trypanosoma cruzi in host cells, plate reader; in the data active = activity score above about 55%;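 note: parasites and compound incubated about four days before reading; 0% = median of neutral control wells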
A1 apoptosis 2: blocks A1, raising caspase activity | MEF A1-2A-BIM cells, caspase-Glo luminescence, 3 h; percent of clofoctol response, DMSO zero | caspase activation, % (test concentration not listed) | 24,000 tested, under 10 active; in the data active = caspase activation above about 5.9%
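Material: mouse embryonic fibroblasts co-expressing A1 and BIM (A1-2A-BIM), primed for A1 dependence / Quantity: 2500 cells/well / Buffer or medium: RPMI-1640 growth medium with 10% FBS / Doses: 50 nL compound per well, pinned / Schedule: 3 h compound exposure at 37 °C / Signal: Caspase-Glo luminescence (DEVD substrate) / Measure: Caspase-3/7 activation, seen as rise in luminescence signal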
INS-1E rescue: INS-1E beta cell protection from cytokine death; INS-1E cytokine-induced death, ATP luminescence, 48 h; normalised: neutral wells 0, positive control 100; protection from cytokine-induced ATP loss, % at 10 µM; 0.1% of 20,000 active; AID 488910;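 active = mean replicate protection from cytokine-induced ATP loss at least 50% and at least 75% of replicates each reaching 50%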
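assay system = INS-1E rat insulinoma cells | amount = 8000 cells per well | medium = phenol-red-free RPMI with 5% fetal bovine serum | doses = one compound concentration, pin transfer | timing = 48 h cytokine plus compound treatment, 10 min reagent incubation | also added = IL-1β, TNF-α and IFN-γ cytokine mix | signal = CellTiter-Glo luminescence measuring cellular ATP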
An asterisk follows results filed as active; ? = inconclusive; / = not tested or not shown.

SMILES	T cruzi intra	A1 apoptosis 2	INS-1E rescue
C[C@H](CO)N1C[C@H](C)[C@H](CN(C)Cc2ccc(F)cc2)Oc2ncc(C#Cc3ccccc3)cc2C1=O	/	1	/
C[C@@H]1CN([C@H](C)CO)C(=O)CCCn2nncc2CO[C@@H]1CN(C)Cc1ccc(-c2ccccc2)cc1	60*	/	/
C[C@H](CO)N1C[C@H](C)[C@H](CN(C)Cc2ccc(C(=O)Nc3ccccc3N)cc2)Oc2c(NC(=O)Nc3cccc4ccccc34)cccc2C1=O	/	0	/
C[C@H](CO)N1C[C@H](C)[C@@H](CN(C)C(=O)Nc2ccc(-c3cccs3)cc2)OCc2cnnn2CCCC1=O	-31	/	3
C[C@@H]1CN([C@@H](C)CO)C(=O)c2cccc(NC(=O)c3ccncc3)c2O[C@H]1CN(C)Cc1ccc(C(=O)O)cc1	-23	0	11
C[C@@H]1CN([C@H](C)CO)C(=O)Cc2cc(NS(=O)(=O)c3ccc(Cl)cc3)ccc2O[C@@H]1CN(C)S(=O)(=O)c1cccs1	74*	/	-5
C[C@H](CO)N1C[C@H](C)[C@@H](CN(C)Cc2ccncc2)Oc2c(NC(=O)CCCCCC(=O)Nc3ccccc3N)cccc2C1=O	8	1	-12
C[C@H]1CN([C@@H](C)CO)C(=O)Cc2cc(NC(=O)C3CCCCC3)ccc2O[C@@H]1CN(C)Cc1ccc2c(c1)OCO2	66*	/	-11
Cc1noc(C)c1S(=O)(=O)Nc1ccc2c(c1)C(=O)N([C@@H](C)CO)C[C@H](C)[C@H](CN(C)Cc1ccc(Cl)c(Cl)c1)O2	62*	0	-12
Cc1noc(C)c1NC(=O)Nc1cccc2c1O[C@@H](CN(C)C(=O)Nc1c(C)noc1C)[C@@H](C)CN([C@H](C)CO)C2=O	3	0	8
COCCOC(=O)N1C(=O)[C@@]2(c3ccccc31)[C@H](c1ccc(O)cc1)N1[C@H](c3ccccc3)[C@H](c3ccccc3)OC(=O)[C@H]1[C@@H]2C(=O)N1CCN(c2ncccn2)CC1	/	0	/
C[C@@H]1CN([C@H](C)CO)C(=O)c2cccc(NS(=O)(=O)c3ccc(F)cc3)c2O[C@H]1CN(C)Cc1ccc(-c2ccccc2)cc1	6	/	5
C[C@@H]1CN([C@@H](C)CO)C(=O)CCCn2nncc2CO[C@H]1CN(C)Cc1ccc(-c2ccccc2)cc1	22	/	/
COc1ccc(NC(=O)Nc2ccc3c(c2)CC(=O)N([C@H](C)CO)C[C@@H](C)[C@H](CN(C)Cc2ccc(C(F)(F)F)cc2)O3)cc1	?	0	-43
C[C@@H]1CN([C@@H](C)CO)C(=O)Cc2cc(NC(=O)Cc3cn(C)c4ccccc34)ccc2O[C@H]1CN(C)Cc1ccc(Cl)c(Cl)c1	/	-1	/
Cc1noc(C)c1S(=O)(=O)Nc1ccc2c(c1)CC(=O)N([C@H](C)CO)C[C@@H](C)[C@@H](CN(C)Cc1ccc(Cl)c(Cl)c1)O2	61*	/	-28
C[C@@H]1CN([C@H](C)CO)C(=O)c2cc(NC(=O)Nc3cccc4ccccc34)ccc2O[C@@H]1CN(C)Cc1ccc(Oc2ccccc2)cc1	29	/	-20
CNC[C@@H]1Oc2ccc(NC(=O)Nc3c(C)noc3C)cc2C(=O)N([C@H](C)CO)C[C@H]1C	-20	/	/
CNC[C@@H]1OCCCC[C@H](C)Oc2ccc(NC(=O)Cc3ccccc3)cc2C(=O)N([C@@H](C)CO)C[C@H]1C	/	0	/
C[C@H]1CN([C@@H](C)CO)C(=O)c2cccc(NC(=O)c3nc4ccccc4s3)c2O[C@@H]1CN(C)Cc1ccc(Cl)c(Cl)c1	65*	0	-13
CC(C)NC(=O)Nc1ccc2c(c1)C(=O)N([C@@H](C)CO)C[C@H](C)[C@H](CN(C)C(=O)Nc1ccc3c(c1)OCO3)OCCCC[C@H](C)O2	/	1	/
C[C@@H]1CN([C@@H](C)CO)C(=O)Cc2cc(NC(=O)Nc3ccccc3)ccc2O[C@H]1CN(C)Cc1ccc(Oc2ccccc2)cc1	/	1	/
COc1ccc(S(=O)(=O)N(C)C[C@@H]2Oc3ncc(-c4cccc(C(F)(F)F)c4)cc3C(=O)N([C@H](C)CO)C[C@@H]2C)cc1	46	-1	/
C[C@H](CO)N1C[C@H](C)[C@H](CN(C)Cc2ccc(Oc3ccccc3)cc2)Oc2c(NC(=O)Nc3ccc4c(c3)OCO4)cccc2C1=O	78*	-1	-46
COc1ccc(CN(C)C[C@@H]2Oc3ccc(NS(=O)(=O)c4ccc(Cl)cc4)cc3CC(=O)N([C@@H](C)CO)C[C@H]2C)cc1	/	-1	/

Screens as filed in PubChem.
